The source made the active and inactive calls. The rule behind the calls is not given here.
Legend:
Assay type in all cases: cell-based
[1] = (§1) Inhibition of TNF-alpha/IFN-gamma/IL-1beta-induced human CXCL10 (972 bp) promoter activity expressed in human DLD1 cells after 24 hrs by luciferase reporter assay; conditions: DLD-1, 24 h
In short: (§2)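 DLD-1 in 24-well plates, switched to 0.5% FCS without antibiotics a day before lipofection (Lipofectamine 2000, 0.8 µg plasmid) with 972 bp CXCL10 promoter, NF-κB, GAS/Stat1 or ISRE luciferase reporters plus pRL-CMV. Stimulated 24 h with 10 ng/mL TNF-α, 10 ng/mL IFN-γ, 5 ng/mL IL-1β ± compound; Dual-Glo firefly/Renilla read. Stimulation-only = 100%; mean ± SEM, ≥3 experiments.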

[2] = system: DLD-1; assay: as §1; in short: as §2
[3] = Inhibition of TNF-alpha/IFN-gamma/IL-1beta-induced human CXCL10 (972 bp) promoter activity expressed in human DLD1 cells after 24 hrs by […]-driven luciferase reporter assay; conditions: DLD-1, 24 h; in short: as §2
[4] = biological target: T1, Signal transducer and activator of transcription 1-alpha/beta (Homo sapiens) (UniProt P42224); assay: Inhibition of Stat1 (unknown origin)-induced human CXCL10 (972 bp) promoter activity expressed in TNF-alpha/IFN-gamma/IL-1beta-stimulated human DLD1 cells after 24 hrs by luciferase reporter assay; conditions: DLD-1; in short: as §2
T1 sequence (whole entry): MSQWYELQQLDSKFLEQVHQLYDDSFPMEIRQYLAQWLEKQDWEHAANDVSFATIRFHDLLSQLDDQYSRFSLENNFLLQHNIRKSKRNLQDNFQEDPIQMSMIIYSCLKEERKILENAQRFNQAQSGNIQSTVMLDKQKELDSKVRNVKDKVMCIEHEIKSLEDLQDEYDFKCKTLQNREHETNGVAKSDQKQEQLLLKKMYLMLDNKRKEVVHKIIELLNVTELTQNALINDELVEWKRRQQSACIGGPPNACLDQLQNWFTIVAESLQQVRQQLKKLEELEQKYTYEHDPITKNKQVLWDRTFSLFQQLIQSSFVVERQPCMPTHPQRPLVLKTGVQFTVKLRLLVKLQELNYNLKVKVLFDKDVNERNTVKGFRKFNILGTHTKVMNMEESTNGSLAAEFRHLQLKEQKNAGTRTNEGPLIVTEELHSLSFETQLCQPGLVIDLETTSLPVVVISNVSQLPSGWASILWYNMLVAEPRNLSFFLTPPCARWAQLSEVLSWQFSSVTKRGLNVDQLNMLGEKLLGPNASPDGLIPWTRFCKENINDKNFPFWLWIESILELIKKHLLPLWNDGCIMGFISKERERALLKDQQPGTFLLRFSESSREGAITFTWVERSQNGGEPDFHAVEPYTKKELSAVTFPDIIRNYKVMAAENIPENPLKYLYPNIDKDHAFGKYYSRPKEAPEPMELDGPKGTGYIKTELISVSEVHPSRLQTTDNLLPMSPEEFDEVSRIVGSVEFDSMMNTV

[5] = system: DLD-1; assay: Inhibition of TNF-alpha/IFN-gamma/IL-1beta-induced human CXCL10 (972 bp) promoter activity expressed in human DLD1 cells assessed as CXCL10 gene expression at 27.5 uM after 5 hrs by RT-PCR method relative to untreated-control
In short: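 Cells starved 16 h (0.5% FCS), compound pretreatment 1 h, then TNF-α 10 ng/mL/IFN-γ 10 ng/mL/IL-1β 5 ng/mL for 5 h. Total RNA analysed by two-step qRT-PCR for cxcl10, gapdh-corrected (Pfaffl); induced vs uninduced and treated-induced vs untreated-induced (100%).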

[6] = biological target: T2, Nuclear factor NF-kappa-B complex (Homo sapiens) (UniProt Q00653+P19838+Q04206); assay: Inhibition of NF-kappaB (unknown origin) expressed human DLD1 cells assessed as reduction in TNF-alpha gene expression pretreated at 13.75 uM for 1 hr by RT-PCR method relative to untreated-control; conditions: DLD-1
T2 sequence (P19838 whole entry, looked up): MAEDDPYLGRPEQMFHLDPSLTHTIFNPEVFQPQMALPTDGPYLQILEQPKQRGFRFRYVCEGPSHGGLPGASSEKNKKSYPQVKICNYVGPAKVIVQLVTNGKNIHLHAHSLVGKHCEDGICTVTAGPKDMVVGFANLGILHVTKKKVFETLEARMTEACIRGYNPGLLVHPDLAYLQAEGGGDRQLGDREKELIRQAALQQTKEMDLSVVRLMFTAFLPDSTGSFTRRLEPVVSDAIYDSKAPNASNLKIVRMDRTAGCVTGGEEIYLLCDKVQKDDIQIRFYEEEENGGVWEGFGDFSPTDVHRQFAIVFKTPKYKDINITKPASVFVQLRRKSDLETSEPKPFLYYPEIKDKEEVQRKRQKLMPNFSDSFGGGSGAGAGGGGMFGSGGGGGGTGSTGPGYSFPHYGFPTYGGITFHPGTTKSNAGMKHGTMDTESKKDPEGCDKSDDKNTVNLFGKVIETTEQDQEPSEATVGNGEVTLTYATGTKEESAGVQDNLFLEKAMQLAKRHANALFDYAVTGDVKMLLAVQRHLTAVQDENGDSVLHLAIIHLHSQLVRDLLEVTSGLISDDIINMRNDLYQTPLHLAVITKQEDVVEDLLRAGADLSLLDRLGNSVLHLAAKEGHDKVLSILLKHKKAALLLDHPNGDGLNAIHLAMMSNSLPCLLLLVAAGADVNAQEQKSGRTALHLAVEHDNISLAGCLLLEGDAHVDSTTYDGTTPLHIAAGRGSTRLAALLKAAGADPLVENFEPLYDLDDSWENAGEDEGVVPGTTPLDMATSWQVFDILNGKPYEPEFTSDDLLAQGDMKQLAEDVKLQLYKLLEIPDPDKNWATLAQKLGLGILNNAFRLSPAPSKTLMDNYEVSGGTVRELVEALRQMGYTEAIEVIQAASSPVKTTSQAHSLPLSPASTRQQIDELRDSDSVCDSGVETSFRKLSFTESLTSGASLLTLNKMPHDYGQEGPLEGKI
T2 sequence (Q00653 whole entry, looked up): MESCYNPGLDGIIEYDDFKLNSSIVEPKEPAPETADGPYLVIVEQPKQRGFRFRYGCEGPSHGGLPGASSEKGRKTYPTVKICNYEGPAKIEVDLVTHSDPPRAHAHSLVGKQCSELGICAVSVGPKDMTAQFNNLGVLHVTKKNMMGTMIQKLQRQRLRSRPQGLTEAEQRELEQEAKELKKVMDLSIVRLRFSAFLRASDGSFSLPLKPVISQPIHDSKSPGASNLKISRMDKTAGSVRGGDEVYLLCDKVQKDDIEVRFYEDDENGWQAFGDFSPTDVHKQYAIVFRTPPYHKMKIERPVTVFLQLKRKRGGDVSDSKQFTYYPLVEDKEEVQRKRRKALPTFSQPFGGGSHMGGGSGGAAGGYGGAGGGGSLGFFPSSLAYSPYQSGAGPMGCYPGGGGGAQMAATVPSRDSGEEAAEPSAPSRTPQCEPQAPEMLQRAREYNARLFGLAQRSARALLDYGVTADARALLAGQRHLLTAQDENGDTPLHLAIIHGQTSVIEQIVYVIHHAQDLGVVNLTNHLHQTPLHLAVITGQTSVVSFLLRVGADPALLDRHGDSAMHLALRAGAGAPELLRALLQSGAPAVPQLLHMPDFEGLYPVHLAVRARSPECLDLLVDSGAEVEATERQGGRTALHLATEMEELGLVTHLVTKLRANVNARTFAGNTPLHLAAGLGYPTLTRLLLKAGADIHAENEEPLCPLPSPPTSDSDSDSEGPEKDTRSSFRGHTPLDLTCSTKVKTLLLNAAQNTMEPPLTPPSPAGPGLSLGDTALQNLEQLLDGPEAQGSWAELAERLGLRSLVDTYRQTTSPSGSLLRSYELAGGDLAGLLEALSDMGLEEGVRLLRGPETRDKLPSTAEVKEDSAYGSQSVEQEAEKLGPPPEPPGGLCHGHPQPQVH
T2 sequence (Q04206 whole entry, looked up): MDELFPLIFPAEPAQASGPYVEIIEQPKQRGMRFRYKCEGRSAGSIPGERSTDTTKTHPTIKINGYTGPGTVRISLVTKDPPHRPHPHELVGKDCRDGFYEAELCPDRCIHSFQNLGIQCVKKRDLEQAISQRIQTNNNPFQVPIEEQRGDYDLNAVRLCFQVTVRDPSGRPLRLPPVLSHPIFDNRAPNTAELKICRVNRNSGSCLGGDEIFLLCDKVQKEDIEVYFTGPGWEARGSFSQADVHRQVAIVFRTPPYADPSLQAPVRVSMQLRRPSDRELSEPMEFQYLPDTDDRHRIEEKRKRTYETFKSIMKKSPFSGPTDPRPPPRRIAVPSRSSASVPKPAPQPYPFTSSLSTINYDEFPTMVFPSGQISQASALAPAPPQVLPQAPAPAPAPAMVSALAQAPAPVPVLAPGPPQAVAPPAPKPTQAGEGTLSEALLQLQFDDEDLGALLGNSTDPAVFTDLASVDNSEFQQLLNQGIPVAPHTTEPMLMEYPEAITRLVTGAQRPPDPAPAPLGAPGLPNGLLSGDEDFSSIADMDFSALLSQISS
In short: (§3)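 DLD-1 seeded 5×10^5 cells/mL, grown 24 h, starved 16 h in 0.5% FCS, pretreated with compound 1 h, then stimulated with 10 ng/mL TNF-α, 10 ng/mL IFN-γ, 5 ng/mL IL-1β for 5 h. tnf-α, il-1β, inos mRNA by two-step qRT-PCR, Pfaffl relative quantification, normalised to gapdh; stimulated-untreated control = 100%. Mean ± SEM, three independent experiments.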

[7] = biological target: T2, Nuclear factor NF-kappa-B complex (Homo sapiens); assay: Inhibition of NF-kappaB (unknown origin) expressed human DLD1 cells assessed as reduction in IL1-beta gene expression pretreated at 13.75 uM for 1 hr by RT-PCR method relative to untreated-control; conditions: DLD-1; in short: as §3
[8] = biological target: T2, Nuclear factor NF-kappa-B complex (Homo sapiens); assay: Inhibition of NF-kappaB (unknown origin) expressed human DLD1 cells assessed as reduction in iNOS gene expression pretreated at 13.75 uM for 1 hr by RT-PCR method relative to untreated-control; conditions: DLD-1; in short: as §3
[9] = biological target: T1, Signal transducer and activator of transcription 1-alpha/beta (Homo sapiens); assay: Inhibition of Stat1 (unknown origin) expressed human DLD1 cells assessed as reduction in IL1-beta gene expression pretreated at 13.75 uM for 1 hr by RT-PCR method relative to untreated-control; conditions: DLD-1; in short: as §3
[10] = biological target: T1, Signal transducer and activator of transcription 1-alpha/beta (Homo sapiens); assay: Inhibition of Stat1 (unknown origin) expressed human DLD1 cells assessed as reduction in TNF-alpha gene expression pretreated at 13.75 uM for 1 hr by RT-PCR method relative to untreated-control; conditions: DLD-1; in short: as §3
[11] = biological target: T1, Signal transducer and activator of transcription 1-alpha/beta (Homo sapiens); assay: Inhibition of Stat1 (unknown origin) expressed in human DLD1 cells assessed as reduction in iNOS gene expression pretreated at 13.75 uM for 1 hr by RT-PCR method relative to untreated-control; conditions: DLD-1; in short: as §3
[12] = Cytotoxicity against human DLD1 cells up to 50 uM after 48 hrs by XTT assay; conditions: dld-1, 48 h
In short: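 DLD-1 cells (RPMI 1640, 25 mM HEPES, 10% FCS, 37 °C, 5% CO2) exposed to compound for 48 h; viability read as XTT reduction to coloured formazan.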

[13] = system: DLD-1; assay: Inhibition of TNF-alpha/IFN-gamma/IL-1beta-induced human CXCL10 (972 bp) promoter activity expressed in human DLD1 cells assessed as reduction in CXCL10 expression pretreated at 27.5 uM for 1 hr prior to 16 hrs cytokine challenge by proteome profiling method relative to untreated-control
In short: (§4)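 DLD-1 starved 16 h in 0.5% FCS, seeded 5×10^6 cells/mL, pretreated 1 h with compound, then stimulated 16 h with 10 ng/mL TNF-α, 10 ng/mL IFN-γ, 5 ng/mL IL-1β. Supernatant cytokines/chemokines detected on Human Cytokine Array Panel A antibody array.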

[14] = system: DLD-1; assay: Inhibition of TNF-alpha/IFN-gamma/IL-1beta-induced human CXCL10 (972 bp) promoter activity expressed in human DLD1 cells assessed as reduction in MIF expression pretreated at 27.5 uM for 1 hr prior to 16 hrs cytokine challenge by proteome profiling method relative to untreated-control; in short: as §4
[15] = system: DLD-1; assay: Inhibition of TNF-alpha/IFN-gamma/IL-1beta-induced human CXCL10 (972 bp) promoter activity expressed in human DLD1 cells assessed as reduction in IL8 expression pretreated at 27.5 uM for 1 hr prior to 16 hrs cytokine challenge by proteome profiling method relative to untreated-control; in short: as §4
[16] = system: DLD-1; assay: Inhibition of TNF-alpha/IFN-gamma/IL-1beta-induced human CXCL10 (972 bp) promoter activity expressed in human DLD1 cells assessed as reduction in CXCL1 expression pretreated at 27.5 uM for 1 hr prior to 16 hrs cytokine challenge by proteome profiling method relative to untreated-control; in short: as §4
[17] = system: DLD-1; assay: Inhibition of TNF-alpha/IFN-gamma/IL-1beta-induced human CXCL10 (972 bp) promoter activity expressed in human DLD1 cells assessed as reduction in IL1-beta expression pretreated at 27.5 uM for 1 hr prior to 16 hrs cytokine challenge by proteome profiling method relative to untreated-control; in short: as §4
[18] = system: DLD-1; assay: Inhibition of TNF-alpha/IFN-gamma/IL-1beta-induced human CXCL10 (972 bp) promoter activity expressed in human DLD1 cells assessed as reduction in IL-27 expression pretreated at 27.5 uM for 1 hr prior to 16 hrs cytokine challenge by proteome profiling method relative to untreated-control; in short: as §4
[19] = system: DLD-1; assay: Inhibition of TNF-alpha/IFN-gamma/IL-1beta-induced human CXCL10 (972 bp) promoter activity expressed in human DLD1 cells assessed as reduction in TNF-alpha expression pretreated at 27.5 uM for 1 hr prior to 16 hrs cytokine challenge by proteome profiling method relative to untreated-control; in short: as §4
[20] = system: DLD-1; assay: Inhibition of TNF-alpha/IFN-gamma/IL-1beta-induced human CXCL10 (972 bp) promoter activity expressed in human DLD1 cells assessed as reduction in CXCL10 expression pretreated at 131.5 uM for 1 hr prior to 16 hrs cytokine challenge by proteome profiling method relative to untreated-control; in short: as §4

IC50 [1]: 12.4 µM | IC50 [3]: 14.3 µM | inhibition [4]: Dose-dependent effect | inhibition [6]: Active | inhibition [7]: Active | inhibition [8]: Active | inhibition [9]: Active | inhibition [10]: Active | inhibition [11]: Active
SMILES: CCCCCC(=O)O[C@@H]1C=C2COC(=O)C2(O)[C@@]2(C)CCCC(C)(C)[C@H]12 (stereo not given in full)
inhibition [2]: Dose-dependent effect | inhibition [5]: Active | Activity [12]: Non-toxic | inhibition [13]: Active | inhibition [14]: Active | inhibition [15]: Active | inhibition [16]: Active | inhibition [17]: Active | inhibition [18]: Active | inhibition [19]: Active | inhibition [20]: Active
